Experimental data collected from several papers.
rep main protease: Replicase polyprotein 1ab, main protease (rep, Severe acute respiratory syndrome coronavirus 2, UniProt P0DTD1)

Structure (SMILES)	target	assay	setting	quantity	value
CC(C)C[C@H](NC(=O)OCc1ccccc1)C(=O)N[C@@H](CC(C)C)C(=O)N[C@@H](CC1CCNC1=O)C(=O)C(=O)NC1CC1 (some centres unmarked)	rep main protease	enzyme activity, inhibitor		kinact/KI	90500 M⁻¹ s⁻¹
Cc1ccc2nc(Cl)c(C=Nc3cc(Br)ccn3)cc2c1	rep main protease	thermal stability	100 µM	ΔTm	8 to 12 °C
CC(C)[C@H](NC(=O)OC(C)(C)C)C(=O)N1C[C@@H]2CCC[C@@H]2[C@H]1C(=O)N[C@H](C=O)C[C@@H]1CCNC1=O	rep main protease	thermal stability	40 µM	ΔTm	11 °C
CC(C)(C)NC(=O)[C@@H]1CN(Cc2cccnc2)CCN1C[C@@H](O)C[C@@H](Cc1ccccc1)C(=O)N[C@H]1c2ccccc2C[C@H]1O	rep main protease	enzyme activity, inhibitor, FRET	100 µM	activity vs control	100%
CCN(C[C@H]1O[C@@H](n2cnc3c(N)ncnc32)[C@H](O)[C@@H]1O)S(=O)(=O)c1ccc(OC)c(C#N)c1	Replicase polyprotein 1ab, methyltransferase (rep, Severe acute respiratory syndrome coronavirus 2, UniProt P0DTD1)	enzyme activity, inhibitor	5 µM	remaining activity	0.1%
CS(=O)(=O)CCNCc1ccc(-c2ccc3ncnc(Nc4ccc(OCc5cccc(F)c5)c(Cl)c4)c3c2)o1	rep main protease	enzyme activity, inhibitor, FRET	100 µM	activity vs control	100%
Clc1nc2ccccc2cc1/C=N\c1ccc(Br)nc1	rep main protease	thermal stability	100 µM	ΔTm	8 to 12 °C
C=C1CC[C@@H]2[C@](C)(CO)[C@H](O)CC[C@@]2(C)[C@@H]1C/C=C1/C(=O)OC[C@H]1O	rep main protease	enzyme activity, inhibitor	20 µM	remaining activity	96%
